Measurements as given in ChEMBL document CHEMBL1132451, “Evaluation and biological properties of reactive ligands for the mapping of the glycine site on the N-methyl-D-aspartate (NMDA) receptor” (J Med Chem, 1999).

Experiments:
[1] = biological target: Glutamate NMDA receptor; Grin1/Grin2b (Rattus norvegicus, UniProt P35439+Q00960); experiment: Antagonistic activity for suppression of membrane current response elicited by fixed concentration of glycine and glutamate in Xenopus oocyte expressing N-methyl-D-aspartate glutamate receptor 1/2B; assay type: functional
How it was run: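 Xenopus oocytes expressing cloned NR1A/NR2B, superfused with frog's Ringer (10 mM HEPES, 115 mM NaCl, 0.9 mM CaCl2, 1 mM KCl, pH 7.2) containing 1 μM glycine plus 100 μM glutamate, with increasing antagonist. Washes of 4–6 min between stimulations. IC50 from five-point concentration-inhibition curves, sigmoidal fit, assuming competitive inhibition. Mean (SE) of ≥3 experiments.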

[2] = biological target: Glutamate receptor ionotropic, NMDA 1 (Rattus norvegicus, UniProt P35439); experiment: Displacement of [3H]-5-7 dichlorokynurenic acid ([3H]- DCKA) from N-methyl-D-aspartate glutamate receptor glycine site of rat brain membrane homogenate; assay type: tissue-based
How it was run: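 Rat brain membranes kept at -80 °C, thawed, washed in HEPES-KOH 50 mM pH 7.5. About 0.1 mg protein incubated 30 min at 4 °C with 20 nM [3H]-DCKA and increasing probe; nonspecific binding with 1 mM glycine. Filtration, then scintillation counting. Logistic fit; Ki by Cheng-Prusoff (KD 35 nM). Mean (SE) of ≥3 experiments.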

Chain of Glutamate NMDA receptor; Grin1/Grin2b (Q00960 whole entry, other chains not shown, the tested form may be a part): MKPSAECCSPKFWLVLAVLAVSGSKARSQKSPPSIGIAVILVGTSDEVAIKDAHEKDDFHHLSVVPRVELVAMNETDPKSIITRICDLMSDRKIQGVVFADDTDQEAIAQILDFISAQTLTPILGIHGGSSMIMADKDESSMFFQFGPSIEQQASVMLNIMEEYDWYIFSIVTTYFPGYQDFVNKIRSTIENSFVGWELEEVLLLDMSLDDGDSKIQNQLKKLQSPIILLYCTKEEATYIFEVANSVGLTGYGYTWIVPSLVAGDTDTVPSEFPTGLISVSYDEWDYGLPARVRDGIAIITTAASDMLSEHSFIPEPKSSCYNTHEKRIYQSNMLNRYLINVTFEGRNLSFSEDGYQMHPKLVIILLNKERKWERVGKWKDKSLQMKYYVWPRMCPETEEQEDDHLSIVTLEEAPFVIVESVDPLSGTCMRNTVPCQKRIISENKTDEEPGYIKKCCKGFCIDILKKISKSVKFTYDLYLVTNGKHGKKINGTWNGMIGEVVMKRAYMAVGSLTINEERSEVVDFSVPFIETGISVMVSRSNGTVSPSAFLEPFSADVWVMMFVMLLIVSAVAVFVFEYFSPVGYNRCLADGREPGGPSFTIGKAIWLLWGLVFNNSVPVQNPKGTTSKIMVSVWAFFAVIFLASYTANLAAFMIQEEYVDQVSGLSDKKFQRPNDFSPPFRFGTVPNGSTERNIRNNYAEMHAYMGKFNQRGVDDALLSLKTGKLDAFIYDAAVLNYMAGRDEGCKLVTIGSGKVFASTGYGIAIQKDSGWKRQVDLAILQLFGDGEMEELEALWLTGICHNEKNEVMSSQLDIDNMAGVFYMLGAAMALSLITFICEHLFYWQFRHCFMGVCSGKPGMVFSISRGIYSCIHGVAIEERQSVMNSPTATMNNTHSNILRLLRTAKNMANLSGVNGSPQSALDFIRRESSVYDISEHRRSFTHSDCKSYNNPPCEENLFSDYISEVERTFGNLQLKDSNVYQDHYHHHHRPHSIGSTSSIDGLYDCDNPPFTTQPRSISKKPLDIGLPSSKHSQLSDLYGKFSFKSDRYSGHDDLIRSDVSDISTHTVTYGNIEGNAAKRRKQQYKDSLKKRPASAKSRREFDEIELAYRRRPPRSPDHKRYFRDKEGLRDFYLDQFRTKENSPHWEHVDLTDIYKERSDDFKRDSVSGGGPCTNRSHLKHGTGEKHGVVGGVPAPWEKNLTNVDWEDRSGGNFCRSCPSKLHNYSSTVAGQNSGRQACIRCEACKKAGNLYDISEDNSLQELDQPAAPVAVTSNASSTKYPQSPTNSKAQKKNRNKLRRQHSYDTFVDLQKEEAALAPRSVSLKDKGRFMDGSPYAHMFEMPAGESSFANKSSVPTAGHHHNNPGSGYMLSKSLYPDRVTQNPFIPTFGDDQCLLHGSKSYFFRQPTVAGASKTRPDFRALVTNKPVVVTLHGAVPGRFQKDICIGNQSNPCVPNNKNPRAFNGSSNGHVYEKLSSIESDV

Row | Compound | IC50 [1] | Ki [2]
1 | O=C(Oc1c(-c2cccc(Oc3ccccc3)c2)c(=O)[nH]c2cc(Cl)ccc12)c1ccc(S(=O)(=O)F)cc1 | 2410 nM | 24.2 nM
2 | O=C(CCl)Nc1cccc(Oc2cccc(-c3c(O)nc4cc(Cl)ccc4c3O)c2)c1 | 39 nM | 13.8 nM
3 | O=c1[nH]c2cc(Cl)ccc2c(O)c1-c1cccc(N=C=S)c1 | 200 nM | 47.6 nM
4 | O=C(CCl)Nc1ccccc1Oc1cccc(-c2c(O)nc3cc(Cl)ccc3c2O)c1 | 24 nM | 7.1 nM
5 | O=c1[nH]c2cc(Cl)ccc2c(O)c1-c1cccc(NCCS(=O)(=O)F)c1 | 335 nM | 24 nM
6 | O=c1[nH]c2cc(Cl)ccc2c(O)c1-c1cccc(Oc2ccccc2NCCS(=O)(=O)F)c1 | 32 nM | 26.8 nM
7 | O=c1[nH]c2cc(N=C=S)ccc2c(O)c1-c1cccc(Oc2ccccc2)c1 | 24000 nM | 64.3 nM

The next lines start with the values.

Row | IC50 [1] | Ki [2] | Compound
8 | > 100000 nM | 216 nM | O=C(CCl)Nc1c(-c2cccc(Oc3ccccc3)c2)c(=O)[nH]c2cc(Cl)ccc12
9 | 38000 nM | 278 nM | O=C(CCl)Nc1ccc2c(O)c(-c3cccc(Oc4ccccc4)c3)c(=O)[nH]c2c1
10 | 155 nM | 42 nM | O=C(CCl)Nc1cccc(-c2c(O)c3ccc(Cl)cc3[nH]c2=O)c1
11 |  | > 1000 nM | N#[N+]c1ccc2c(O)c(-c3cccc(Oc4ccccc4)c3)c(O)nc2c1
12 | 63000 nM | 427 nM | O=C(CCl)Nc1ccc2c(OC(=O)CCl)c(-c3cccc(Oc4ccccc4)c3)c(=O)[nH]c2c1
13 | 18 nM | 14 nM | O=c1[nH]c2cc(Cl)ccc2c(O)c1-c1cccc(Oc2ccccc2)c1
